Test [1] addresses Histone deacetylase. In words: Inhibition of HDAC in HeLa cell lysates. Format: protein assay, Homo sapiens.
In test [2] the test system is PC-3. The experiment in a line: Growth inhibition of human PC3 cells by SRB assay. The test is classed as functional.
In test [3] the test system is MDA-MB-231. In words: Growth inhibition of human MDA-MB-231 cells by SRB assay. The test is classed as functional.
Test [4] relates to ACHN. In words: Growth inhibition of human ACHN cells by SRB assay. Format: functional. In general terms: In SRB staining, fixed cells bind dye roughly in proportion to their protein.
Test [5] concerns HCT-15. The experiment in a line: Growth inhibition of human HCT15 cells by SRB assay. Format: functional.
For test [6], the target named is Histone deacetylase (Homo sapiens) (UniProt Q13547+O15379+Q9UBN7+Q92769+Q9UQL6+Q8WUI4+Q9BY41+Q96DB2+P56524+Q9UKV0+Q969S8). The note with it: HeLa.
In test [7] the test system is NUGC-3. The experiment in a line: Growth inhibition of human NUGC3 cells by SRB assay. The test is classed as functional.
For test [8], the system named is MDA-MB-231. The experiment in a line: Antitumor activity against MDA-MB-231 cells xenografted BALB/c nude mouse assessed as body weight at 30 mg/kg, ip for 15 days. The conditions noted are these: route intraperitoneal. The test is classed as functional, Homo sapiens. An outline of the steps: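 Nude mice carrying MDA-MB-231 human breast xenografts were dosed once daily by intraperitoneal injection at 30 mg/kg. Dosing began once tumours reached 50–60 mm³.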

Test [9] deals with MDA-MB-231. In words: Antitumor activity against MDA-MB-231 cells xenografted BALB/c nude mouse at 30 mg/kg, ip for 15 days. The note with it: MDA-MB-231, ip, 360 h, route intraperitoneal. The test is classed as functional, Homo sapiens.

Structures are written as SMILES.

Consider `COc1ccccc1CN1CCC=C(CCC(=O)NO)C1=O`, for which the 50% inhibitory concentration (IC50) – broadly, the concentration needed to halve the response being measured – in test [1] turned out to be 0.86 µM. The GI50 in test [2], in [3], in test [4] and in [5] was greater than 10 µM throughout.

In test [1], `COc1ccc(CN2CCC=C(CCC(=O)NO)C2=O)cc1` registered a 50% inhibitory concentration (IC50) of 0.44 µM. For the same compound, the concentration for 50% growth inhibition (GI50) – broadly, the concentration giving 50% growth inhibition – turned out to be 7.08 µM in test [2], 3.86 µM in test [3], 1.67 µM in test [4] and 6.89 µM in test [5].

For `O=C(CCC1=CCCN(Cc2ccc3ccccc3c2)C1=O)NO`, in test [6], the IC50 was greater than 10 µM.

`Cc1ccc(S(=O)(=O)Nc2ccc(CN3CCC=C(CCC(=O)NO)C3=O)cc2)cc1` registered an IC50 in [1] of 0.59 µM. The GI50 is 1.8 µM in test [2], 0.56 µM in [3], 0.37 µM in test [4] and greater than 10 µM in [5].

Consider `O=C(CCC1=CCCN(Cc2ccc(F)cc2)C1=O)NO`, for which the 50% inhibitory concentration (IC50) in [1] was 0.56 µM. Moreover, growth in [5] was halved (GI50) at 9.96 µM.

For the compound `Cc1ccc(CN2CCC=C(CCC(=O)NO)C2=O)cc1`, in test [1], the IC50 amounted to 2.1 µM. For the same compound, the GI50 in [2] came to 8.1 µM; in test [3], 1.43 µM; in test [4], 5 µM; in [5], 8.51 µM.

With `O=C(CCC1=CCCN(CCCCc2cccc3ccccc23)C1=O)NO`, in test [1], the IC50 was determined as 0.11 µM. Further, the GI50 in test [2] was determined as 1.69 µM; in test [3], 1.47 µM; in [4], 1.82 µM; in test [7], 2.01 µM; in test [5] it was 1.67 µM.

`Cc1ccccc1CN1CCC=C(CCC(=O)NO)C1=O` returned an IC50 in test [1] of 2.97 µM. For the same compound, the 50% growth inhibitory concentration (GI50) in [2] is greater than 10 µM; in test [3], 4.92 µM; in test [4], greater than 10 µM; in test [5] it was greater than 10 µM.

Regarding `O=C(CCC1=CCCN(Cc2ccc(Br)cc2)C1=O)NO`, in [1], the IC50 amounted to 0.45 µM. Moreover, the GI50 in test [2] is 3.15 µM; in test [3], 1.63 µM; in [4], 2.48 µM; in [5], 1.72 µM.

Consider `O=C(CCC1=CCCN(CCc2ccc(-c3ccccc3)cc2)C1=O)NO`, for which the IC50 in test [1] came out at 0.23 µM. The GI50 in test [2] came out at 0.53 µM; in test [3], 0.28 µM; in test [4], 1.18 µM; in [7], 1.65 µM; in test [5], 1 µM.

`O=C(CCC1=CCCN(CCCc2ccc(-c3ccccc3)cc2)C1=O)NO` showed a half-maximal inhibitory concentration (IC50) in [1] of 0.27 µM. Further, the GI50 in [2] came to 3.23 µM; in [3], 1.04 µM; in [4], 2.49 µM; in [7], 3.7 µM; in test [5] it was 3.19 µM.

`O=C(CCC1=CCCN(CCCc2ccc3ccccc3c2)C1=O)NO` came in with a concentration for half-maximal inhibition (IC50) in test [1] of 0.03 µM. For the same compound, the GI50 is 0.3 µM in [2]; 0.56 µM in test [3]; 0.46 µM in test [4]; 0.79 µM in [7]; 0.53 µM in test [5].

Regarding `O=C(CCC1=CCCN(Cc2ccc(NC(=O)c3ccccc3)cc2)C1=O)NO`, the IC50 in [1] came out at 0.51 µM. Moreover, the GI50 is greater than 10 µM in test [2]; 6.03 µM in test [3]; greater than 10 µM in [4]; greater than 10 µM in test [7]; greater than 10 µM in [5].

Regarding `O=C(CCC1=CCCN(CCc2cccc3ccccc23)C1=O)NO`, the IC50 in [1] turned out to be 0.32 µM. The GI50 in test [2] was 2.58 µM; in test [3], 2.53 µM; in [4] it was 6.62 µM; in test [7], 3.26 µM; in [5], 5.43 µM.

In turn, `Cc1cccc(CN2CCC=C(CCC(=O)NO)C2=O)c1` yielded a 50% inhibitory concentration (IC50) in [1] of 1.9 µM. Besides, the GI50 in [2] was greater than 10 µM; in [3] it was 8.12 µM; in [4] it was 4.38 µM; in [5], greater than 10 µM.

In the case of `O=C(CCC1=CCCN(CCCCc2ccc(-c3ccccc3)cc2)C1=O)NO`, the IC50 in test [1] was 0.2 µM. In addition, the GI50 amounted to 2.95 µM in test [2]; 1.28 µM in test [3]; 2.67 µM in test [4]; 4.2 µM in test [7]; 4.56 µM in [5].

In the case of `O=C(CCCCCCC(=O)Nc1ccccc1)NO` [VORINOSTAT], the Activity in [8] was 100%. In test [4], this compound showed a 50% growth inhibitory concentration (GI50) of 2.22 µM.

Compound `O=C(CCC1=CCCN(CCc2ccc3ccccc3c2)C1=O)NO` yielded a half-inhibitory concentration (IC50) in test [1] of 0.037 µM. The GI50 is 0.61 µM in test [2]; 0.28 µM in test [3]; 1.18 µM in [4]; 0.37 µM in [7]; 1.16 µM in [5]. Further, the Activity in [8] was determined as 94%. In addition, the inhibition in vivo (as a rule, the drop in the measured response relative to a control, in per cent) at 30 mg/kg in [9] is 51%.

`O=C(CCC1=CCCN(Cc2ccc([N+](=O)[O-])cc2)C1=O)NO`: in [1], the concentration for half-maximal inhibition (IC50) came to 0.23 µM. Moreover, the 50% growth inhibitory concentration (GI50) in [2] was 3.01 µM; in [3], 0.47 µM; in [4], 5.21 µM; in test [7], 1.11 µM; in [5], greater than 10 µM.

Consider `CC(=O)Nc1ccc(CN2CCC=C(CCC(=O)NO)C2=O)cc1`, for which the 50% inhibitory concentration (IC50) in [1] was 0.82 µM. Besides, the GI50 in [2] is greater than 10 µM.

In turn, `COc1cccc(CN2CCC=C(CCC(=O)NO)C2=O)c1` yielded an IC50 in test [1] of 1.94 µM. For the same compound, the 50% growth inhibitory concentration (GI50) in test [2] is greater than 10 µM; in test [3], 3.92 µM; in test [4], 7.6 µM; in test [5], 9.03 µM.

These data come from ChEMBL document CHEMBL1140539, “Modification of cap group in delta-lactam-based histone deacetylase (HDAC) inhibitors” (Bioorg Med Chem Lett, 2007).
